Calls of active or inactive are those of the source. No cut-off for these calls is given here.

Test [1] in a line: Inhibition of FAM-Bim peptide binding to human Hsp70 NBD (1 to 383) measured after 30 mins by fluorescence polarization assay. The method in brief: (§1)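 Fluorescence polarization competition. Serial dilutions of compound added to protein–probe mixture in buffer containing 0.02% sodium azide, incubated 30 min, then polarization read. Control values subtracted. IC50 from the competitive inhibition curve of polarization versus compound concentration.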
(In general: Polarisation of emitted light reports the rotation of a fluorescent probe.)

Test [2] has as its target Apoptosis regulator Bcl-2 (Homo sapiens, UniProt P10415). The test can be described thus: Inhibition of FAM-Bim peptide binding to human Bcl-2 (2 to 206) measured after 30 mins by fluorescence polarization assay. The method in brief: as §1
The subject of test [3] is BV-173. The test can be described thus: Induction of apoptosis in human BV-173 cells by AnnexinV-FITC/PI staining based flow cytometric analysis. Format: functional, cell-based. In a few lines: (§2)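 Cells treated with inhibitor for 48 h (DMSO stocks diluted in medium), washed in PBS with 1% bovine calf serum, stained with FITC–Annexin V (1:40) for 10 min in the dark at room temperature, and analysed by flow cytometry. EC50 is the concentration giving 50% apoptosis. Culture conditions: BV173 and KCL22 in RPMI 1640, HEK293 in DMEM, BaF3 in RPMI 1640 with 10 ng/ml mouse IL-3, all with 10% FBS at 37 °C, 5% CO2.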

For test [4], the system named is BV-173. The test can be described thus: Inhibition of Hsp70/Bim protein protein interaction in human BV-173 cell lysate at 1 to 5 uM by co-IP/Western blot analysis. Format: subcellular. The following applies: dose 1-5 µM. The method in brief:
(§3)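 BV173 cells treated at 0, 1, 3 and 5 µM. Immunoprecipitated with sepharose beads for 2 h at 4 °C. Hsp70, Bim and Bag3 probed by Western blot with β-actin as loading control.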
(In western blotting, separated proteins are transferred to a membrane and probed.)

Test [5] concerns KCL-22. Put plainly: Inhibition of Hsp70/Bim protein protein interaction in human KCL-22 cells assessed as decrease in Akt expression at 3 uM by Western blot analysis. Format: cell-based. In a few lines:
(§4)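 BV173 and KCL22 cells treated at 3 µM, with DMSO as vehicle. Lysed in RIPA with protease/phosphatase inhibitor for 30 min on ice and protein measured by BCA. 150–250 µg resolved by SDS-PAGE and blotted for AKT, pAKT, Raf-1 and pRaf-1, with β-actin loading control.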

In test [6] the test system is BV-173. Put plainly: Competitive binding affinity to HSP70 in human BV-173 cell lysate by pull-down/Western blot analysis. The class given is subcellular. In a few lines: (§5)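 BV173 cell lysate incubated with biotin-clickable affinity probe, with or without competitor. Probe-bound proteins pulled down on streptavidin/avidin agarose after click reaction. Beads washed with 0.1% SDS and PBS, boiled 15 min in SDS loading buffer. Hsp70, Hsc70 and Mortalin detected by Western blot.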

Test [7] relates to KCL-22. Put plainly: Inhibition of Hsp70/Bim protein protein interaction in human KCL-22 cells assessed as decrease in Akt phosphorylation at 3 uM by Western blot analysis. Format: cell-based. The method in brief: as §4
Test [8] concerns HEK293. Put plainly: Induction of apoptosis in human HEK293 cells by AnnexinV-FITC/PI staining based flow cytometric analysis. Format: cell-based. In a few lines:
as §2

Test [9] concerns KCL-22. The test can be described thus: Inhibition of Hsp70/Bim protein protein interaction in human KCL-22 cells assessed as decrease in Raf-1 phosphorylation at 3 uM by Western blot analysis. The class given is cell-based. The method in brief:
as §4

Test [10] concerns BV-173. Put plainly: Induction of apoptosis in human BV-173 cells transfected with Hsp70 shRNA at 3 uM by AnnexinV staining method. Format: functional, cell-based. In a few lines:
(§6)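 Stable clones of BV173 carrying non-silencing, Hsp70 or Bim shRNA, treated at 3 µM for 48 h. Apoptosis scored by Annexin V-FITC staining and flow cytometry. n = 3 independent samples, mean ± s.e.m.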

In test [11] the test system is BV-173. Put plainly: Inhibition of Hsp70/Bim protein protein interaction in human BV-173 cells assessed as decrease in Raf-1 phosphorylation at 3 uM by Western blot analysis. Format: cell-based. The method in brief: as §4
Test [12] deals with BV-173. The test can be described thus: Induction of apoptosis in human BV-173 cells transfected with Bim shRNA at 3 uM by AnnexinV staining method. The class given is functional, cell-based. The method in brief:
as §6

Test [13] addresses Heat shock cognate 71 kDa protein (Homo sapiens) (UniProt P11142). The test can be described thus: Competitive binding affinity to Hsc70 in human BV-173 cell lysate up to 10 uM by pull-down/Western blot analysis. Format: subcellular. The following applies: dose microM <=10. The method in brief:
as §5

In test [14] the test system is BV-173. Put plainly: Inhibition of Hsp70/Bim protein protein interaction in human BV-173 cells assessed as decrease in Akt phosphorylation at 3 uM by Western blot analysis. Format: cell-based. The method in brief:
as §4

The subject of test [15] is BV-173. Put plainly: Inhibition of Hsp70/Bim protein protein interaction in human BV-173 cells assessed as decrease in Raf-1 expression at 3 uM by Western blot analysis. The class given is cell-based. The method in brief:
as §4

In test [16] the test system is KCL-22. The test can be described thus: Induction of apoptosis in human KCL-22 cells by AnnexinV-FITC/PI staining based flow cytometric analysis. The class given is functional, cell-based. In a few lines:
as §2
(In general: A flow cytometer gives signals particle by particle.)

Test [17] in a line: Binding affinity to human Hsp70 NBD (1 to 383) assessed as dissociation constant measured by isothermal titration calorimetry assay. The method in brief:
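ITC: binding isotherms integrated to give enthalpy change against ligand molar ratio, fitted with a one-set-of-sites model. Kd taken from the slope of the central linear part of the fractional saturation curve. Three independent experiments.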

The test system of test [18] is BV-173. Put plainly: Inhibition of Hsp70/Bim protein protein interaction in human BV-173 cells assessed as decrease in Akt expression at 3 uM by Western blot analysis. The class given is cell-based. The method in brief: as §4
For test [19], the system named is KCL-22. Put plainly: Inhibition of Hsp70/Bim protein protein interaction in human KCL-22 cells assessed as decrease in Raf-1 expression at 3 uM by Western blot analysis. The class given is cell-based. The method in brief:
as §4

The species named for test [20] is Homo sapiens. The test can be described thus: Inhibition of BimBH3-stimulated human HSP70 ATPase activity.
Test [21] concerns BaF3. Put plainly: Induction of apoptosis in mouse BaF3 cells by AnnexinV-FITC/PI staining based flow cytometric analysis. Format: cell-based. In a few lines:
as §2

The test system of test [22] is BV-173. The test can be described thus: Inhibition of Hsp70/Bag3 protein protein interaction in human BV-173 cell lysate at 1 to 5 uM by co-IP/Western blot analysis. The class given is subcellular. The following applies: dose 1-5 µM. In a few lines:
as §3

Test [23] has as its target Stress-70 protein, mitochondrial (Homo sapiens) (UniProt P38646). Put plainly: Competitive binding affinity to Mortalin in human BV-173 cell lysate up to 10 uM by pull-down/Western blot analysis. The class given is subcellular. The following applies: dose microM <=10. In a few lines:
as §5

For test [24], the system named is BV-173. The test can be described thus: Induction of apoptosis in human BV-173 cells transfected with Bim shRNA assessed as cleaved PARP at 3 uM by Western blot analysis. Format: functional, cell-based. The method in brief: (§7)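 Stable non-silencing, Hsp70 or Bim shRNA BV173 clones treated at 3 µM. Lysed in RIPA with protease/phosphatase inhibitors, 150–250 µg protein resolved by SDS-PAGE, and PARP cleavage detected by immunoblot. n = 3 independent samples.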

In test [25] the test system is BV-173. The test can be described thus: Induction of apoptosis in human BV-173 cells transfected with Hsp70 shRNA assessed as cleaved PARP at 3 uM by Western blot analysis. Format: functional, cell-based. The method in brief: as §7

Sequence of Apoptosis regulator Bcl-2 (P10415 whole entry): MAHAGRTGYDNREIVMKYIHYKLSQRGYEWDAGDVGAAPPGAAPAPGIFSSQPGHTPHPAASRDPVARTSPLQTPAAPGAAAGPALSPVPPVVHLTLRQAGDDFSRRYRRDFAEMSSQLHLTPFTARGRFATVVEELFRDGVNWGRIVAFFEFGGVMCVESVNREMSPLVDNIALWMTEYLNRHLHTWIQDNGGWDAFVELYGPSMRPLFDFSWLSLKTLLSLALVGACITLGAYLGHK
Sequence of Heat shock cognate 71 kDa protein (Homo sapiens) (P11142 2-646 limits assumed): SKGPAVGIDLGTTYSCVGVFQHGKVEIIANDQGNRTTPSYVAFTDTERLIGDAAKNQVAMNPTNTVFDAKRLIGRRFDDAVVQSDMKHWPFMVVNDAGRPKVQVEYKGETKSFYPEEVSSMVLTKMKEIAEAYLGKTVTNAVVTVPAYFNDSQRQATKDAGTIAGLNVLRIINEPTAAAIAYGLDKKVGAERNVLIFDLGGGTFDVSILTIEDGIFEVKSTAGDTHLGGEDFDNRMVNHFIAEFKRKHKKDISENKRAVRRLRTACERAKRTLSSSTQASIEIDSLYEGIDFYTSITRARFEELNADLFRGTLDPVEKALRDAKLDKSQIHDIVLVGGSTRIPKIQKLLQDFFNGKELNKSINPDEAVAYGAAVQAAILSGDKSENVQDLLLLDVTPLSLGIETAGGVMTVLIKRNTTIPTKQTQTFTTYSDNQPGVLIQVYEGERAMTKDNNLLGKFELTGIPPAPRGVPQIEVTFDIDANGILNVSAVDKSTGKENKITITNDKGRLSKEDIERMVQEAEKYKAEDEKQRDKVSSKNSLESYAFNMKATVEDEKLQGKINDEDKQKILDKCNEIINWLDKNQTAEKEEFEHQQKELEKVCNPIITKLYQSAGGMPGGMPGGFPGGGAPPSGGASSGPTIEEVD
Sequence of Stress-70 protein, mitochondrial (Homo sapiens) (P38646 whole entry): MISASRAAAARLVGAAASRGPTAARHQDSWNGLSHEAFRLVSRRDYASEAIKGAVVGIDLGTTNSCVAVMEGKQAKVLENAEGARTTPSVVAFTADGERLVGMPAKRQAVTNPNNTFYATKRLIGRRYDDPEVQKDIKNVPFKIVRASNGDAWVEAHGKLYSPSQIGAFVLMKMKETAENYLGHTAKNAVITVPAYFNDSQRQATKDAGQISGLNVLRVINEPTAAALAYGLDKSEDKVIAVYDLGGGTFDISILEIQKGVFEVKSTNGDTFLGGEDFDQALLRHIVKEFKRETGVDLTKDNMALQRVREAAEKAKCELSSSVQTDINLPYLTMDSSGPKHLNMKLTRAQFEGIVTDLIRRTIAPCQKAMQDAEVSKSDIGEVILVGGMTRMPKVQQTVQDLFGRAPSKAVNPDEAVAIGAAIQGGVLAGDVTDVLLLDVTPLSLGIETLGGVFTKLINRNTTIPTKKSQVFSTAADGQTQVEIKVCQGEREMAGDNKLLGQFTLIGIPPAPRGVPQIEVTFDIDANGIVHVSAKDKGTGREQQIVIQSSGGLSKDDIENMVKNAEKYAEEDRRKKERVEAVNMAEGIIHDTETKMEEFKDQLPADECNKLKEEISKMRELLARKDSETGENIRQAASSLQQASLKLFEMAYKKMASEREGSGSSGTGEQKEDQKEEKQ

`N#CC1=C(C#N)c2ccc(NCc3ccccc3)c3cccc(c23)C1=O`: the IC50 turned out to be 18.5 µM in test [1] and 14.8 µM in test [2].

On to `CC1(C)CCC(CN2CCN(c3ccc(C(=O)NS(=O)(=O)c4ccc(NCC5CCOCC5)c([N+](=O)[O-])c4)c(Oc4cnc5[nH]ccc5c4)c3)CC2)=C(c2ccc(Cl)cc2)C1` [VENETOCLAX], for which the IC50 in test [1] is > 20 µM.

Turning to `N#CC1=C(NCCO)c2ccc(SC3CCCCC3)c3cccc(c23)C1=O`, the half-inhibitory concentration (IC50) in test [1] came out at 0.81 µM; in [2], 9.6 µM.

In the case of `N#CC1=C(C#N)c2ccc(Sc3ccc(Br)cc3)c3cccc(c23)C1=O`, the values for the concentration for half-maximal inhibition (IC50) in test [1] and in test [2] were 2.5 µM and 0.7 µM, respectively.

As for `N#CC1=C(C#N)c2ccc(Sc3ccccc3)c3cccc(c23)C1=O`, the IC50 in [1] is 7.7 µM; in test [2] it was 1.8 µM.

Regarding `N#CC1=C(NCC2CCCCC2)c2ccc(SC3CCCCC3)c3cccc(c23)C1=O`, the IC50 in test [1] worked out at 8.4 µM; in test [2], 4.8 µM.

As to `N#CC1=C(C#N)c2ccc(SC3CCCC3)c3cccc(c23)C1=O`, the IC50 in test [1] was determined as 3.2 µM; in test [2] it was 8.4 µM.

In the case of `N#CC1=C(C#N)c2ccc(NCCO)c3cccc(c23)C1=O`, the results for the 50% inhibitory concentration (IC50) in [1] and in test [2] were 15.2 µM and > 20 µM, respectively.

As to `COc1ccc(Sc2ccc3c4c(cccc24)C(=O)C(C#N)=C3C#N)cc1`, the IC50 was found to be 4.5 µM in [1] and 6.1 µM in test [2].

Consider `CC(C)c1ccc(Sc2ccc3c4c(cccc24)C(=O)C(C#N)=C3C#N)cc1`, for which the IC50 in test [1] is 4.4 µM; in [2], 2.8 µM.

For the compound `CCCCNC1=C(C#N)C(=O)c2cccc3c(SC4CCCCC4)ccc1c23`, the half-maximal inhibitory concentration (IC50) in [1] amounted to 13.2 µM; in test [2], 16 µM.

In the case of `N#CC1=C(C#N)c2ccc(SC3CCCCC3)c3cccc(c23)C1=O`, the half-inhibitory concentration (IC50) in test [1] turned out to be 1.7 µM; in test [2], 8.6 µM.

Turning to `N#CC1=C(NCCN2CCOCC2)c2ccc(SC3CCCCC3)c3cccc(c23)C1=O`, the EC50 was 1.4 µM in test [3], > 15 µM in test [8], 2.6 µM in test [16] and > 15 µM in test [21]. Further, the inhibition entry in [4], in test [5], in test [7], in [9], in test [11] and in test [14] was “Active” each time. The inhibition entry in [15], in test [18], in [19] and in [20] was “Active” throughout. The IC50 in test [1] worked out at 0.45 µM; in test [2], 18.7 µM. In addition, the Activity result in [6] is “Dose-Dependent Effect”. The outcome in test [10], in [12], in [13], in [23], in [24] and in test [25] was Active. In test [17], the Kd amounted to 0.96 µM. In addition, the inhibition result in test [22] is “inactive”.

For the compound `N#CC1=C(NCCC(N)=O)c2ccc(SC3CCCCC3)c3cccc(c23)C1=O`, the results for the IC50 in test [1] and in test [2] were 1 µM and 13.5 µM, respectively.

As for `N#CC1=C(C#N)c2ccc(NC3CCCCC3)c3cccc(c23)C1=O`, the IC50 in [1] and in [2] was > 20 µM each time.

As to `N#CC1=C(C#N)c2ccc(N3CCSCC3)c3cccc(c23)C1=O`, the figures for the IC50 in [1] and in test [2] were > 20 µM and 0.8 µM, respectively.

In the case of `N#CC1=C(NCc2ccccc2)c2ccc(SC3CCCCC3)c3cccc(c23)C1=O`, the figures for the IC50 in test [1] and in test [2] were 10.5 µM and 5.2 µM, respectively.

For orientation: IC50 means the midpoint of a concentration-inhibition curve. Lower therefore signals higher potency. What is called EC50 is the concentration that produces a half-maximal response. Read a high EC50 as lower potency in that assay. As usually defined, the Kd is a measure of binding affinity in units of concentration.

The values above are taken from ChEMBL document CHEMBL4837197, “A novel Hsp70 inhibitor specifically targeting the cancer-related Hsp70-Bim protein-protein interaction” (Eur J Med Chem, 2021).
